From paper PMC9064899 (The FEBS journal, 2021)
Positions count from the first letter of the chain named. “And” between values parts separate entries of the source, which are not always exact repeats. Identical values can stand only once.

Key:
UBIAD1 N102S = target: T1, UBIAD1 N102S (Homo sapiens, UniProt Q9Y5Z9, N102S); assay: Cell-based UBIAD1 functional assay
T1 sequence (Q9Y5Z9 1-338 N102S): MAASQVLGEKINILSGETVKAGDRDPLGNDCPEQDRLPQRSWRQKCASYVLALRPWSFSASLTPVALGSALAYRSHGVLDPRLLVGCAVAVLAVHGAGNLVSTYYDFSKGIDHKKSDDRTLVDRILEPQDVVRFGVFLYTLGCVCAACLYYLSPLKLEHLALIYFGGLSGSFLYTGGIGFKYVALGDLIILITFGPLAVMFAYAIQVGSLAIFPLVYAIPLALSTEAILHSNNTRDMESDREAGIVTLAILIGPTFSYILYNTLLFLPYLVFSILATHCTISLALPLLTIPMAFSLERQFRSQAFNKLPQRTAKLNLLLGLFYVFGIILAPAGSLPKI
In short: (§1)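 Wild-type or mutant human UBIAD1 in pCI-neo was transiently transfected into Ubiad1-knockout FIXgla-PC/HEK293 cells (DMEM/F12, 10% FBS). […] After 24 h, carboxylated FIXgla-PC in the medium was measured by ELISA. Activity was normalized to wild type (100%), and EC50 came from a curve fit. Mean ± SD, n=3 independent experiments.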

UBIAD1 D236A = target: T2, UBIAD1 D236A (Homo sapiens, UniProt Q9Y5Z9, D236A); assay: Cell-based UBIAD1 functional assay
T2 sequence (Q9Y5Z9 1-338 D236A): T1 sequence (Q9Y5Z9 1-338 N102S) with S102N, D236A
In short: as §1

## CC1=CC(=O)c2ccccc2C1=O [vitamin K3, menadione]
UBIAD1 N102S
  EC50: 3.9 ± 0.3 nM
UBIAD1 N102S; N102S, 1 μM vitamin K3
  Vitamin K-dependent carboxylation Activity ± SD: 98.2 ± 3%
UBIAD1 D236A
  EC50: 90 ± 17.6 nM
UBIAD1 D236A; D236A, 1 μM vitamin K3
  Vitamin K-dependent carboxylation Activity ± SD: 32% and 32.5 ± 0.9%
